Many of the other results were omitted from the sample, so hits are more common in it than they were.
HCT116 bCat-KO = beta-catenin-lacking colon tumor cell growth suppression | HCT116 beta-catenin knockout viability, CellTiter-Glo, 60 h; hits give low values | viability, % at 10 µM | 1.5% of 140,000 active;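 active = viability at or under a set limit, the compound median less 4 SD, cut at about 6% in these data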
PTEN del growth = PTEN-deleted cell growth suppression; HCT116 PTEN-null viability, CellTiter-Glo, 60 h; hits give low values; viability, % at 10 µM; 1.2% of 140,000 active; AID 827;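 active = viability at or below a set limit, 4 SD under the median of all tested compounds, cut at about 3.7% in these data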;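 note: PTEN knockout HCT116 line with beta catenin targeted HCT116 as companion control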
Lung fibro prol = blocks proliferation of human lung fibroblasts | LL 47 human lung fibroblast viability, ATP luminescence; hits give low values | viability, % at 10 µM | 1.1% of 85,000 active | AID 719;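 active = viability at or below 50% in the single dose screen; inactive = viability above 50%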;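 note: compound exposure lasted 72 h before the ATP readout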
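Material: human lung fibroblast line LL 47, low passage; Evaluation: viability percentage against median untreated-cell control; Buffer or medium: 15% FBS in IMEM; Incubation: 72 h compound exposure at 37 °C after overnight plating; Dosing: 0.1% DMSO in all compound wells; Measured by: CellTiter-Glo luminescence.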
HUVEC prolif 384 = blocks proliferation of human endothelial cells. HUVEC proliferation, CellTiter-Glo luminescence, 72 h; hits give low values. viability, % at 10 µM (by protocol). 1.1% of 86,000 active. AID 648;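 active = viability at or below 30%; inactive = viability above 30%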
H69AR growth 86K = blocks growth of human H69AR lung tumor cells; viability, % at 10 µM; 6% of 85,000 active; H69AR lung tumor viability, ATP luminescence, 72 h; hits give low values; AID 598;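 active = viability at or below 40%; inactive = viability above 40%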;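 note: multidrug resistant small cell line overexpressing MRP-1 efflux transporter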
Large screens that a line does not name were inactive.

CCOC(=O)N/N=C(\C)c1ccccc1OC(F)F	none (no result: Lung fibro prol, HUVEC prolif 384, H69AR growth 86K)
COc1cc(C(=O)N2CCN(c3ccc(C)cc3C)CC2)cc(OC)c1OC	H69AR growth 86K 19
C=CCNc1nc2c(c(=O)[nH]c(=O)n2C)n1Cc1cccc(C)c1	none
O=C(OCC(=O)c1c[nH]c2ccccc12)c1ccco1	none
Cc1ccccc1S(=O)(=O)Cc1ccc(C(=O)N2CCN(c3ccc(F)cc3)CC2)o1	H69AR growth 86K 33.5
Cc1nc2ccc(NS(=O)(=O)c3c(C)c(C)cc(C)c3C)cc2s1	H69AR growth 86K 16.4
COc1ccc(N(CC(O)Cn2c3ccccc3c3ccccc32)S(=O)(=O)c2ccccc2)cc1 (stereo not drawn)	none (no result: Lung fibro prol, HUVEC prolif 384, H69AR growth 86K)
CCC(Sc1nnc2c3ccccc3n(CC)c2n1)C(=O)Nc1sc2c(c1C#N)CCCC2 (stereo not drawn)	HCT116 bCat-KO 1.4, PTEN del growth 1.4 (no result: Lung fibro prol, HUVEC prolif 384, H69AR growth 86K)
CC1(C)Cc2c(sc3nc(-c4ccccc4)n(N)c(=O)c23)CO1	none
COc1ccc(-c2nn(C)c(=O)c3ccccc23)cc1NC(=O)Cn1nc(C)c2ccccc2c1=O	H69AR growth 86K 3.3
C[C@H](Nc1ncnc2sc3c(c12)CCC3)C(=O)O	none
O=C(COc1ccc(/C=N/NC(=O)c2ccccc2)cc1)Nc1ccc([N+](=O)[O-])cc1	none (no result: Lung fibro prol, HUVEC prolif 384, H69AR growth 86K)
Clc1ccc(C2=C3CCCCn4c(-c5ccccc5)c[n+](c43)C2)cc1	Lung fibro prol 42, HUVEC prolif 384 18, H69AR growth 86K 36
O=S(=O)(NCc1ccco1)c1ccc(Cl)nc1	none (no result: Lung fibro prol, HUVEC prolif 384, H69AR growth 86K)
CCOC(=O)c1[nH]c2ccccc2c1NC(=O)c1ccc2c(c1)OCO2	H69AR growth 86K 22
CN(C)S(=O)(=O)c1cccc(N=c2scc(-c3ccc4c(c3)NC(=O)CO4)n2CC2CCCO2)c1 (stereo not drawn)	H69AR growth 86K 34
Cc1cc(=O)oc2ccc(OCC(=O)N3CCC(C)CC3)cc12	none
N#CCCS(=O)(=O)c1nnnn1-c1ccccc1	H69AR growth 86K 0.4 (no result: HCT116 bCat-KO, PTEN del growth)
CC[n+]1c(/C=C/C=C/N(C(C)=O)c2ccccc2)sc2cc(OC)ccc21	HCT116 bCat-KO 6.0 (no result: Lung fibro prol, HUVEC prolif 384, H69AR growth 86K)
Cc1nn(-c2ccccc2)c(C)c1/C=C/C(=O)OCC(=O)Nc1ncc(C(F)(F)F)cc1Cl	none (no result: Lung fibro prol, HUVEC prolif 384, H69AR growth 86K)
O=C(NCCN1CCOCC1)c1cc(=O)[nH]c2ccc(Br)cc12	none
COc1cccc(-c2nc(NCCN3CCOCC3)c3ccccc3n2)c1O	H69AR growth 86K 8.3
CCN(CC)c1ccc2cc(-c3nnc(-c4ccccc4)o3)c(=O)oc2c1	H69AR growth 86K 22
CCc1ccc2[nH]c(=O)c(CN(Cc3ccc4c(c3)OCO4)Cc3nnnn3C3CCCC3)cc2c1	H69AR growth 86K 4.8
Cc1csc(SCC(=O)c2c(N)n(C)c(=O)n(C)c2=O)n1	none
Cc1cccc(C)c1NC(=O)C(c1ccc([N+](=O)[O-])cc1)N(C)C(=O)c1ccccn1 (stereo not drawn)	none (no result: Lung fibro prol, HUVEC prolif 384, H69AR growth 86K)
COc1cc(CNC2CCCC2)cc(Cl)c1OCc1ccccc1F	HCT116 bCat-KO 1.1, PTEN del growth 1.1 (no result: Lung fibro prol, HUVEC prolif 384, H69AR growth 86K)
O=C(/C(=C/c1ccc(Cl)cc1)c1nc2ccccc2[nH]1)c1ccccc1	HCT116 bCat-KO 1.2, PTEN del growth 0.8 (no result: Lung fibro prol, HUVEC prolif 384, H69AR growth 86K)
CCn1c2ccccc2c2cc(CN3CCN(S(=O)(=O)Cc4ccccc4)CC3)ccc21	none (no result: Lung fibro prol, HUVEC prolif 384, H69AR growth 86K)
C/C(=N\NC(=O)C(C)n1nc(C)c([N+](=O)[O-])c1C)c1ccccc1O (stereo not drawn)	HCT116 bCat-KO 6.1 (no result: Lung fibro prol, HUVEC prolif 384, H69AR growth 86K)
O=C(NCCCN1CCN(CCCNC(=O)c2ccc(F)cc2)CC1)c1ccc(F)cc1	none
Cc1nc(N2CCOCC2)c2cc(-c3ccccc3)sc2n1	none
COC(=O)c1ccccc1NC(=O)c1ccc2c(c1)C(=O)N(Cc1ccco1)C2=O	H69AR growth 86K 11 (no result: HCT116 bCat-KO, PTEN del growth)
CC(C)(C)c1ccccc1OCCCCCNCCO	H69AR growth 86K 11
COC(=O)c1ccc(CSc2nc(N3CCOCC3)c3c(c2C#N)CC(C)(C)OC3)o1	H69AR growth 86K 32
CN1C/C(=C\c2ccc(N3CCOCC3)cc2)C(=O)/C(=C/c2ccc(N3CCOCC3)cc2)C1	HCT116 bCat-KO 2.9, PTEN del growth 2.2 (no result: Lung fibro prol, HUVEC prolif 384, H69AR growth 86K)
N=C1S/C(=C\c2cn[nH]c2-c2ccc(F)cc2)C(=O)N1c1ccccc1F	none (no result: Lung fibro prol, HUVEC prolif 384, H69AR growth 86K)
CCOC(=O)c1c(NC(=S)NC(=O)c2ccc(Cn3cc(Cl)cn3)o2)sc2c1CCC(C)C2 (stereo not drawn)	HCT116 bCat-KO 1.9, PTEN del growth 1.5 (no result: Lung fibro prol, HUVEC prolif 384, H69AR growth 86K)
COc1ccc(N2CC(NC(=O)NCCC(C)C)CC2=O)cc1 (stereo not drawn)	none (no result: Lung fibro prol, HUVEC prolif 384, H69AR growth 86K)
O=C(Cc1ccc(Cl)cc1)Nc1ccc2oc(-c3ccncc3)nc2c1	Lung fibro prol 8.1, HUVEC prolif 384 17.5, H69AR growth 86K 32.5
CCN(CC)S(=O)(=O)c1cccc(C(=O)Nc2ccc(C#N)cc2)c1	none (no result: Lung fibro prol)
Cc1ccc(OCc2nnc(SCC(=O)c3ccccc3)n2Cc2ccco2)cc1	none (no result: Lung fibro prol, HUVEC prolif 384, H69AR growth 86K)
Cc1ccc(-c2cc3cccc[n+]3cc2-c2ccc(C)cc2)cc1	HCT116 bCat-KO 3.2 (no result: Lung fibro prol, HUVEC prolif 384, H69AR growth 86K)
CCOC(=O)c1nnc(-c2ccccc2)nc1Oc1ccc(Cl)cc1	none (no result: Lung fibro prol, HUVEC prolif 384, H69AR growth 86K)
COc1ccccc1C(=O)Nc1cc2ccccc2oc1=O	H69AR growth 86K 32
O=C(NC1CCCC1)c1sc(=S)n2c1[nH]c(=O)c1ccccc12	H69AR growth 86K 22
C/C(=N\NC(=O)C(c1ccccc1)c1ccccc1)c1ccccn1	HCT116 bCat-KO 4.3 (no result: Lung fibro prol, HUVEC prolif 384, H69AR growth 86K)
Cc1nc(Nc2ccc(F)cc2)[nH]c(=O)c1CCC(C)C	H69AR growth 86K 6.7 (no result: Lung fibro prol)
CCOC(=O)N1CCC(NC(=O)c2cc(C(=O)NC3CCCC3)ccc2CO)CC1	none
CCOC(=O)c1cnc(-n2nc(C)cc2C)nc1NNc1cc(-c2ccccc2)nc(C)n1	HCT116 bCat-KO 3.8 (no result: Lung fibro prol, HUVEC prolif 384, H69AR growth 86K)
Cn1nc(C(=O)NCc2cccs2)c2ccccc2c1=O	none (no result: Lung fibro prol, HUVEC prolif 384, H69AR growth 86K)
Cc1ccccc1Nc1nnc(SCC(=O)NC2CCCc3ccccc32)s1 (stereo not drawn)	none (no result: Lung fibro prol, HUVEC prolif 384, H69AR growth 86K)
CCc1ccc2nc(NC(=O)c3cc(C)on3)sc2c1	H69AR growth 86K 17
CCN=c1scc(-c2ccco2)n1/N=C/c1ccc(O)cc1	H69AR growth 86K 40
CN(C(=O)COC(=O)CCc1c[nH]c2ccccc12)C(c1ccccc1)c1ccccc1	none (no result: Lung fibro prol, HUVEC prolif 384, H69AR growth 86K)
O=C(Oc1c(CN2CCOCC2)cc(Cl)c2cccnc12)c1ccc(F)cc1	HCT116 bCat-KO 5.0, PTEN del growth 1.9, Lung fibro prol 4.5
Cn1c(C(C#N)C(=O)Cc2cccc3ccccc23)nc2ccccc21 (stereo not drawn)	none
CC1CCCCN1C(=O)/C(=C\c1ccccc1)c1ccccc1 (stereo not drawn)	none (no result: Lung fibro prol, HUVEC prolif 384, H69AR growth 86K)
CCN1C/C(=C/c2ccc(N3CCOCC3)cc2)C(=O)/C(=C/c2ccc(N3CCOCC3)cc2)C1	HCT116 bCat-KO 2.2, PTEN del growth 1.9 (no result: Lung fibro prol, HUVEC prolif 384, H69AR growth 86K)

High-throughput results as filed in PubChem BioAssay.
